In ChEMBL document CHEMBL1687886, “N-cyclic bay-substituted perylene G-quadruplex ligands have selective antiproliferative effects on cancer cells and induce telomere damage” (J Med Chem, 2011):
Activity calls are given as the source filed them. The calls are words filed in the database; no cut-off is given here.

Key:
BJ [1] = assay: Induction of DNA damage response in human BJ cells expressing SV40 early region EHLT assessed as phosphorylation of […] after 24 hrs by immunofluorescence method; format: functional, cell-based
Procedure, shortened: (§1)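 BJ-EHLT and BJ-hTERT fibroblasts exposed to a range of concentrations for 24 h. Fixed in 2% formaldehyde, permeabilized in 0.25% Triton X-100, immunostained for γ-H2AX and 53BP1. Percentage of positive cells scored. Three independent experiments, SD.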

BJ [2] = assay: Cell cycle arrest in human BJ cells expressing TERT assessed as accumulation at S stage at 0.5 uM after 72 hrs by propidium iodide staining based flow cytometry (reference value: 10%); format: ADME
BJ [3] = assay: Induction of telomere dysfunction induced foci n human BJ cells expressing SV40 early protein EHLT assessed as increase in gamma H2AX/TRF1 co-localization at 1 uM by Deconvolution microscopy; format: functional
Procedure, shortened: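 BJ-EHLT cells stained for TRF1 together with γ-H2AX or 53BP1 and imaged by deconvolution microscopy. Cells with four or more γ-H2AX/TRF1 foci scored as TIF positive; percentage of TIF-positive cells and mean TIFs per nucleus recorded. Mean of three experiments, SD.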

BJ [4] = assay: Cell cycle arrest in human BJ cells expressing TERT assessed as accumulation at G2/M stage at 0.5 uM after 72 hrs by propidium iodide staining based flow cytometry (reference value: 5%); format: ADME
BJ [5] = assay: Induction of DNA damage response in human BJ cells expressing human TERT assessed as phosphorylation of […] at 1 uM after 24 hrs by immunofluorescence; format: functional, cell-based; procedure, shortened: as §1
BJ [6] = assay: Induction of DNA damage response in human BJ cells expressing SV40 early protein EHLT assessed as accumulation of gamma-H2AX foci in S-phase by Hoechst staining based Leica deconvolution microscopic analysis; format: functional
Procedure, shortened: (§2)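 BJ-EHLT cells co-immunostained for γ-H2AX and PCNA, nuclei counterstained with Hoechst, imaged by deconvolution microscopy. Percentages of γ-H2AX+/PCNA− and γ-H2AX+/PCNA+ nuclei scored. Mean of three independent experiments.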

BJ [7] = assay: Induction of DNA damage response in human BJ cells expressing SV40 early protein EHLT assessed as accumulation of PCNA in S-phase by Hoechst staining based Leica deconvolution microscopic analysis; format: functional, cell-based; procedure, shortened: as §2
BJ [8] = assay: Cell cycle arrest in human BJ cells expressing TERT assessed as accumulation at G0/G1 stage at 0.5 uM after 24 hrs by propidium iodide staining based flow cytometry (reference value: 61%); format: ADME
Nucleic Acid [9] = assay: Binding affinity to human 21-TT G-quadruplex DNA structure at 1:1 DNA to calf thymus DNA ratio by competitive inhibition assay; format: nucleic-acid assay; parameters: concentration or dose not given beside the values
Procedure, shortened: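 ESI-MS competition: quadruplex DNA and ligand each 5 μM final, plus calf thymus DNA at duplex/quadruplex ratios 1 and 5 (by phosphate concentration), in ammonium acetate. Percentage bound quadruplex and normalized bound quadruplex (N%) measured by mass spectrometry. SD over at least three independent experiments.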

BJ [10] = assay: Antiproliferative activity against human BJ cells expressing TERT at 3 uM after 2 to 8 days by trypan blue assay; format: functional, cell-based; conditions: 0.5 uM, in the assay text read “at 0.5 uM” for “at 3 uM”
Procedure, shortened: (§3)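 Cells seeded at 5 ×10^4 per dish; compounds freshly dissolved and added to the medium 24 h after plating, at 0.5 μM or 3 μM (3 μM only for one derivative). Cell number by Coulter counting and viability by trypan blue exclusion daily, day 1 to day 8. Growth inhibition of treated vs untreated cells calculated at days 2, 4, 6 and 8. Representative experiments in quintuplicate, SD shown.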

BJ [11] = assay: Antiproliferative activity against human BJ cells expressing SV40 early region EHLT at 0.5 uM after 24 hrs by Coulter counter method; format: functional, cell-based; conditions: TDE = time-dependent effect, in the assay text read “after 2 to 8 days” for “after 24 hrs”; procedure, shortened: as §3
BJ [12] = assay: Cell cycle arrest in human BJ cells expressing TERT assessed as accumulation at G0/G1 stage at 0.5 uM after 48 hrs by propidium iodide staining based flow cytometry (reference value: 80%); format: ADME
BJ [13] = assay: Cell cycle arrest in human BJ cells expressing TERT assessed as accumulation at G0/G1 stage at 0.5 uM after 72 hrs by propidium iodide staining based flow cytometry (reference value: 83%); format: ADME
BJ [14] = assay: Delocalization of POT1 protein from […] in human BJ cells expressing SV40 early protein EHLT after 72 hrs by chromatin immunoprecipitation assay; format: functional, cell-based
Procedure, shortened: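 BJ-EHLT cells treated 24 or 72 h. Formaldehyde-crosslinked chromatin immunoprecipitated with anti-TRF1, anti-TRF2 or anti-POT1; β-actin antibody as negative control. Precipitates blotted and probed for telomeric repeats (ALU probe as nonspecific). Densitometry gives percentage of precipitated DNA relative to input (10% and 1%). Four independent experiments, SD.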

Nucleic Acid [15] = assay: Binding affinity to human DK66 duplex DNA structure assessed as second step association constant by electrospray ionization mass spectrometry; format: nucleic-acid assay
Procedure, shortened: (§4)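 ESI-MS in 150 mM ammonium acetate; DNA 5 μM final (per duplex or quadruplex unit); ligand at drug/DNA ratios 0.5 to 4. Methanol (15%) added just before injection, after binding equilibrium. K1 and K2 for 1:1 and 2:1 complexes, and % bound DNA, taken from relative peak intensities assuming equal response factors. At least three repeats.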

Nucleic Acid [16] = assay: Stabilization of 21-mer human F21T G4-telomeric quadruplex assessed as change in melting temperature at 1 uM by FRET assay; format: nucleic-acid assay
Nucleic Acid [17] = assay: Binding affinity to human 21-TT G-quadruplex DNA structure assessed as first step association constant by electrospray ionization mass spectrometry; format: nucleic-acid assay; procedure, shortened: as §4

- Activity (BJ [2]): 7.6%
- Activity (BJ [4]): 5.1%
- Activity (BJ [8]): 62.8%
- Activity (Nucleic Acid [9]): 47%
- Activity (BJ [12]): 78.4%
- Activity (BJ [13]): 87.3%
- log Ks (Nucleic Acid [15]): 4.2
- ΔTm (Nucleic Acid [16]): 23 °C
- log Ks (Nucleic Acid [17]): 5.8
Structure (SMILES): O=C1c2ccc3c4ccc5c6c(cc(N7CCCCC7)c(c7ccc(c2c37)C(=O)N1CCOCCN1CCCCC1)c64)C(=O)N(CCOCCN1CCCCC1)C5=O
- Activity (BJ [1]): Active
- Activity (BJ [3]): 50%
- Activity (BJ [5]): inactive
- Activity (BJ [6]): 80%
- Activity (BJ [7]): Active
- Activity (BJ [10]): Non-toxic
- Activity (BJ [11]): tde
- Activity (BJ [14]): Active
